Experimental data: ChEMBL document CHEMBL1142098, “A xanthocillin-like alkaloid from the insect pathogenic fungus Cordyceps brunnearubra BCC 1395” (J Nat Prod, 2007)
Calls of active or inactive are those of the source. The rule behind the calls is not given here.

Columns and labels:
Plasmodium falciparum = assay: Antimalarial activity against multidrug-resistant Plasmodium falciparum K1; assay type: functional, organism-based
Procedure, shortened: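 Microculture radioisotope assay against the multidrug-resistant K1 strain of P. falciparum, with IC50 read out. Dihydroartemisinin was run as the reference standard in the same assay system.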

Vero = assay: Cytotoxicity against Vero cells upto 140 uM; assay type: cell-based; settings: chlorocebus sabaeus
Procedure, shortened: (§1)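 Cytotoxicity was measured by a colorimetric method on purified compounds. The cells were human epidermoid carcinoma (KB), human breast cancer (BC), human lung cancer (NCI-H187) and African green monkey kidney fibroblast (Vero) cells.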

[1] = Cytotoxicity against human NCI-H187 cells upto 56 uM; assay type: cell-based; procedure, shortened: as §1
[2] = Cytotoxicity against human BC cells upto 56 uM; assay type: cell-based; settings: for Activity: human, bc; procedure, shortened: as §1
KB = assay: Cytotoxicity against human KB cells upto 56 uM; assay type: cell-based; procedure, shortened: as §1

| SMILES | IC50 (Plasmodium falciparum) [µM] | Activity (Vero) | Activity [1] | Activity (Plasmodium falciparum) | Activity [2] | Activity (KB) | IC50 ([2]; Homo sapiens, BC) [µM] |
| --- | --- | --- | --- | --- | --- | --- | --- |
| C[C@H]1[C@@H](O)O[C@@H]2O[C@@]3(C)CC[C@H]4[C@H](C)CC[C@@H]1[C@@]24OO3 [ARTENIMOL] | 0.0042 | – | – | – | – | – | – |
| CC(=O)O/C=N/C(=C\c1ccc(OC(C)=O)c(OC(C)=O)c1)C(=C/c1ccc(OC(C)=O)c(OC(C)=O)c1)/N=C/OC(C)=O | – | Not Active | Not Active | inactive | Not Active | Not Active | – |
| O=CNC(=C\c1ccc(O)c(O)c1)/C(=C/c1ccc(O)c(O)c1)NC=O [CORDYFORMAMIDE] | 18 | Not Active | Not Active | – | – | Not Active | 39 |
| COc1ccc(/C=C(/C(=C/c2ccc(OC)c(OC)c2)N(C)C=O)N(C)C=O)cc1OC | – | Not Active | Not Active | inactive | Not Active | Not Active | – |
